In ChEMBL document CHEMBL4052653, “Discovery of Novel and Potent Stearoyl Coenzyme A Desaturase 1 (SCD1) Inhibitors as Anticancer Agents” (Bioorg Med Chem, 2017):
Activity calls are given as the source filed them. The calls are words filed in the database; no cut-off is given here.

What was measured:
Stearoyl-CoA desaturase [1] = biological target: T1, Stearoyl-CoA desaturase (Homo sapiens, UniProt O00767); test: Displacement of (5-(6-(10H-spiro(1-benzofuran-3,30-pyrrolidin)-10-yl)pyridazin-3-yl)-1,2,4-oxadiazol-3-yl)[3H2]methanol from SCD1 in human liver microsomes after 120 mins TopCount liquid scintillation counting method
T1 sequence (O00767 whole entry): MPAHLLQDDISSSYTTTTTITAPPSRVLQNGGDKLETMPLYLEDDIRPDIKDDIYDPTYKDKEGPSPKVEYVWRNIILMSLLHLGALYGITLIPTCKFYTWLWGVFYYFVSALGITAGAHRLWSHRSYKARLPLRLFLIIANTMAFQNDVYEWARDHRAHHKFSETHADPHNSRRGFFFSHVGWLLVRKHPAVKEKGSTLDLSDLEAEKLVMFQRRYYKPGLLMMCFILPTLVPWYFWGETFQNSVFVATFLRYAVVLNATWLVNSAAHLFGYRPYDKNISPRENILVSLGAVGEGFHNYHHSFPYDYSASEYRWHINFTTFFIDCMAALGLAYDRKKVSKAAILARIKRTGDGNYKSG
How it was run: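 Human SCD1 liver microsomes incubated 120 min with 3.0 nM [3H]-ligand and test compound over a range of concentrations. Bound ligand collected on PEI-pretreated GF/B filters, washed five times, counted by scintillation. Controls: DMSO (100%) and 10 µM unlabeled reference ligand (0%). IC50 from a three-parameter logistic fit.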

HCT-116 = test: Growth inhibition of human HCT116 cells after 72 hrs by CellTiter-Glo luminescence assay; type: functional; details: HCT-116, 72 h
How it was run: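 HCT116 cells seeded at 9 × 10^2 cells/well and cultured 24 h. Compounds diluted in growth medium to final concentrations and added. Proliferation read by CellTiter-Glo luminescence after 72 h.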

[2] = Stability in human liver microsomes; type: ADME, microsome; details: read-out: Stability
[3] = Stability in mouse liver microsomes; type: ADME, microsome; details: read-out: Stability
Stearoyl-CoA desaturase [4] = biological target: T1, Stearoyl-CoA desaturase; test: Inhibition of SCD1 (unknown origin)
Mus musculus [5] = test: AUC in mouse at 1 mg/kg, po administered as cassette dose; type: ADME, organism-based; details: in vivo
How it was run: (§1)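 Mouse cassette-dosing PK: 0.1 mg/kg iv and 1 mg/kg po. Total clearance given in […]. AUC (ng·h/mL) and MRT (h) taken after the oral dose.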

[6] = Mean residence time in mouse at 1 mg/kg, po administered as cassette dose; type: ADME, organism-based; details: in vivo; how it was run: as §1
[7] = Fraction unbound in mouse plasma; type: ADME, cell-free
[8] = Total clearance in mouse at 0.1 mg/kg, iv or 1 mg/kg, po administered as cassette dose; type: ADME, organism-based; details: in vivo; how it was run: as §1
[9] = AUC in po dosed mouse administered as cassette dose; type: ADME, organism-based; details: in vivo; how it was run: as §1
[10] = Mean residence time in po dosed mouse administered as cassette dose; type: ADME, organism-based; details: in vivo; how it was run: as §1
Mus musculus [11] = test: In-vivo inhibition of SCD1 in athymic nude mouse xenografted with human HCT116 cells assessed as decrease in desaturation index of phosphatidylcholine at 0.3 to 30 mg/kg, po bid measured after 16 hrs by LC/MS analysis; type: functional, organism-based
How it was run: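 Nude mice bearing HCT116 xenografts of about 200 mm3, randomized. Oral dosing at 0.3, 3 and 30 mg/kg bid in 0.5% methylcellulose. Tumors collected 16 h after two doses and homogenized in isopropanol. Lipids analyzed by LC/Orbitrap MS. DI taken as the ratio PC C36:3/PC C36:0. Statistics by Williams' test.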

786-0 = test: Antitumor activity against human 786-O cells xenografted in athymic BALB/cA Jc1-nu/nu mouse assessed as tumor growth inhibition at 1 mg/kg, po bid administered for 28 days measured twice per week; type: functional
How it was run: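 Female BALB/c nu/nu mice, 7 weeks old, inoculated subcutaneously in the flank with 3.0 × 10^6 786-O cells (1:1 with Matrigel). Randomized at mean tumor volume of about 130 mm3, n = 8/group. Dosed orally at 1 mg/kg bid, or with 0.5% methylcellulose vehicle, for 28 days at 10 mL/kg. Calipers used twice weekly, volume = W²×L/2. T/C taken at Day 28; Student's t-test.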

Mus musculus [12] = test: Toxicity in athymic BALB/cA Jc1-nu/nu mouse at 1 mg/kg, po bid administered for 28 days; type: organism-based; details: in vivo, 672 h

Row | SMILES | IC50 (Stearoyl-CoA desaturase [1]) [nM] | GI50 (HCT-116) [nM] | microsomal CLint [2] [µL/min/mg] | microsomal CLint [3] [µL/min/mg] | other results
1 | OCc1noc(-c2ccc(N3CCC4(COc5ccccc54)C3)nn2)n1 (stereo unspecified) |  |  |  |  | IC50 (Stearoyl-CoA desaturase [4]): 4.6 nM; AUC (Mus musculus [5]): 299 ng·h/mL; MRT [6]: 2.3 h
2 | N#CC1(c2ccc(Cl)cc2)CCN(c2ccc(-c3nc(CO)no3)nn2)CC1 | 20 | 110 |  | 39 | 
3 | N#CC1(c2ccccc2Cl)CCN(c2ccc(-c3nc(CO)no3)nn2)CC1 | 80 | 240 |  |  | 
4 | N#CC1(c2ccc([N+](=O)[O-])cc2)CCN(c2ccc(-c3nc(CO)no3)nn2)CC1 | 100 | 170 | 6 | 11 | 
5 | COC1(c2ccccc2)CCN(c2ccc(-c3nc(CO)no3)nn2)CC1 | 110 | 410 |  |  | 
6 | OCc1noc(-c2ccc(N3CCC(O)(c4ccccc4)CC3)nn2)n1 | 130 | > 1000 |  |  | 
7 | N#CC1(c2ccc(C(F)(F)F)cc2)CCN(c2ccc(-c3nc(CO)no3)nn2)CC1 | 27 | 39 | 2 | 33 | 
8 | N#CC1(c2cccc(Cl)c2)CCN(c2ccc(-c3nc(CO)no3)nn2)CC1 | 15 | 200 |  |  | 
9 | OCc1noc(-c2ccc(N3CCC(c4ccccc4)(C(F)(F)F)CC3)nn2)n1 | 38 | 39 |  |  | 
10 | NC1(c2ccccc2)CCN(c2ccc(-c3nc(CO)no3)nn2)CC1 | 220 | 530 |  |  | 
11 | N#CC1(c2ccccc2)CCN(c2ccc(-c3nc(CO)no3)nn2)CC1 | 190 | 530 |  |  | 
12 | CC(C)(C)c1ccc(C2(C#N)CCN(c3ccc(-c4nc(CO)no4)nn3)CC2)cc1 | 21 | 37 |  | 119 | 

Continued, in another order:

Row | IC50 (Stearoyl-CoA desaturase [1]) [nM] | GI50 (HCT-116) [nM] | microsomal CLint [2] [µL/min/mg] | microsomal CLint [3] [µL/min/mg] | SMILES | other results
13 | 9.5 | 8.4 | 7 | 24 | N#CC1(c2ccc(S(F)(F)(F)(F)F)cc2)CCN(c2ccc(-c3nc(CO)no3)nn2)CC1 | 
14 | 2.3 | 1.3 | 20 | 19 | OCc1noc(-c2ccc(N3CCC(c4ccc(C(F)(F)F)cc4)(C(F)(F)F)CC3)nn2)n1 | fraction unbound [7]: 0.05; clearance [8]: 15.4 mL/min/kg; AUC [9]: 432 ng·h/mL; MRT [10]: 3.2 h
15 | 4.7 | 2.7 | 14 | 33 | OCc1nnc(-c2ccc(N3CCC(c4ccc(C(F)(F)F)cc4)(C(F)(F)F)CC3)nn2)o1 | fraction unbound [7]: 0.07; clearance [8]: 5.17 mL/min/kg; AUC [9]: 3760 ng·h/mL; MRT [10]: 4.2 h; inhibition (Mus musculus [11]): Active; T/C (786-0): 32.8%; Activity (Mus musculus [12]): Non-Toxic
16 | 11 | 32 |  | 35 | N#CC1(c2ccc(OC(F)(F)F)cc2)CCN(c2ccc(-c3nc(CO)no3)nn2)CC1 | 
17 | 2.5 | 1.1 |  | 1 | OCc1nnc(-c2ccc(N3CCC(c4ccc(C(F)(F)F)cc4)(C(F)(F)F)CC3)nn2)s1 | fraction unbound [7]: 0.03; clearance [8]: 15.9 mL/min/kg; AUC [9]: 1190 ng·h/mL; MRT [10]: 4.1 h
18 | 1.2 | 1.3 | 10 |  | OCc1nsc(-c2ccc(N3CCC(c4ccc(C(F)(F)F)cc4)(C(F)(F)F)CC3)nn2)n1 | fraction unbound [7]: 0.01; clearance [8]: 8.23 mL/min/kg; AUC [9]: 1820 ng·h/mL; MRT [10]: 4.2 h
